Active and inactive are the calls of the source. The rule behind the calls is not given here.
What was measured:
Homo sapiens [1] = test: Drug metabolism in human assessed as metabolite level treated with 800 mg, po of danazol in urine after 24 hrs by TLC analysis; format: ADME, organism-based; conditions: in vivo
Summary of the method: (§1)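 Urine was collected from one subject given 800 mg/day orally for 7 days. Metabolites were isolated from the urine, purified in separate chromatographic systems, and identified against synthetic reference material by UV spectra in methanol and by mass spectra.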

Rattus norvegicus [2] = test: Inhibition of pituitary gonadotropin activity in rat assessed as decrease of seminal vesicles weight at 100 mg/kg, po for 14 days; format: functional, organism-based; parameters: dose 100 mg/kg; conditions: Pituitary gland
Summary of the method: (§2)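 Mature male rats were dosed orally at 100 mg/kg in ethanol-oil vehicle for 14 days. Ventral prostate, seminal vesicle and testicular weights were then compared against controls for significance.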

Rattus norvegicus [3] = test: Inhibition of pituitary gonadotropin activity in rat assessed as decrease of ovarian weight at 50 mg/kg, sc for 14 days; conditions: Pituitary gland
Rattus norvegicus [4] = test: Inhibition of pituitary gonadotropin activity in rat assessed as decrease of number of vaginal estrous days at 50 mg/kg, sc for 14 days; conditions: Pituitary gland
Rattus norvegicus [5] = test: Inhibition of pituitary gonadotropin activity in rat assessed as decrease of ventral prostate weight at 100 mg/kg, po for 14 days; format: functional, organism-based; parameters: dose 100 mg/kg; conditions: Pituitary gland; summary of the method: as §2
Rattus norvegicus [6] = test: Inhibition of pituitary gonadotropin activity in rat assessed as decrease of testicular weight at 100 mg/kg, po for 14 days; format: functional, organism-based; parameters: dose 100 mg/kg; conditions: Pituitary gland; summary of the method: as §2
Homo sapiens [7] = test: Drug metabolism in human assessed as 17-hydroxy-2alpha-(hydroxymethyl)-17apregn-4-en-20-yn-3-one level in urine at 800 mg, po after 24 hrs by TLC analysis; format: ADME, organism-based; conditions: in vivo; summary of the method: as §1
[8] = Drug metabolism in rhesus monkey assessed as 17-hydroxy-17alpha-pregn-4-en-20-yn-3-one level in urine at 50 mg/kg, po bid after 24 hrs by TLC analysis; format: ADME, organism-based, Macaca mulatta; parameters: dose 50 mg/kg, route oral; conditions: in vivo
Rattus norvegicus [9] = test: Inhibition of pituitary gonadotropin activity in rat assessed as decrease of number of vaginal estrous days at 20 mg/kg, sc for 14 days; conditions: Pituitary gland
Rattus norvegicus [10] = test: Inhibition of pituitary gonadotropin activity in rat assessed as decrease of ovarian weight at 20 mg/kg, sc for 14 days; conditions: Pituitary gland
Homo sapiens [11] = test: Drug metabolism in human assessed as 6beta,17-dihydroxy-2alpha-(hydroxymethyl)-17alpha-pregn-4-en-20-yn-3-one level in urine at 800 mg, po after 24 hrs by TLC analysis; format: ADME, organism-based; conditions: in vivo; summary of the method: as §1
Homo sapiens [12] = test: Drug metabolism in human assessed as 6beta,17-dihydroxy-2-(hydroxymethyl)-17alpha-pregna-1,4-dien-20-yn-3-one level in urine at 800 mg, po after 24 hrs by TLC analysis; format: ADME, organism-based; conditions: in vivo; summary of the method: as §1
Homo sapiens [13] = test: Drug metabolism in human assessed as 17-hydroxy-2-(hydroxymethyl)-17alpha-pregna-1,4-dien-20-yn-3-one level in urine at 800 mg, po after 24 hrs by TLC analysis; format: ADME, organism-based; conditions: in vivo; summary of the method: as §1
[14] = Drug metabolism in rhesus monkey assessed as metabolite level in urine treated with at 50 mg/kg, po bid of danazol after 24 hrs by TLC analysis; format: ADME, organism-based, Macaca mulatta; parameters: dose 50 mg/kg, route oral; conditions: in vivo
Rattus norvegicus [15] = test: Inhibition of pituitary gonadotropin activity in rat assessed as decrease of ovarian weight at 25 mg/kg, sc for 14 days; conditions: Pituitary gland
Rattus norvegicus [16] = test: Inhibition of pituitary gonadotropin activity in rat assessed as decrease of number of vaginal estrous days at 25 mg/kg, sc for 14 days; conditions: Pituitary gland

Row | Drug metabolism (Homo sapiens [1]) | Drug metabolism (Homo sapiens [7]) | Drug metabolism [8] | Drug metabolism (Homo sapiens [11]) | Drug metabolism (Homo sapiens [12]) | Drug metabolism (Homo sapiens [13]) | SMILES | inhibition (Rattus norvegicus [2]) | inhibition (Rattus norvegicus [3]) | inhibition (Rattus norvegicus [4]) | inhibition (Rattus norvegicus [5]) | inhibition (Rattus norvegicus [6]) | inhibition (Rattus norvegicus [9]) | inhibition (Rattus norvegicus [10]) | Drug metabolism [14] | inhibition (Rattus norvegicus [15]) | inhibition (Rattus norvegicus [16])
1 | metabolite_detected | – | – | – | – | – | C#C[C@]1(O)CC[C@H]2[C@@H]3CCC4=CC(=O)[C@H](CO)C[C@]4(C)[C@H]3CC[C@@]21C | inactive | inactive | inactive | inactive | inactive | – | – | – | – | –
2 | – | metabolite_detected | metabolite_detected | metabolite_detected | metabolite_detected | metabolite_detected | C#C[C@]1(O)CC[C@H]2[C@@H]3CCC4=Cc5oncc5C[C@]4(C)[C@H]3CC[C@@]21C [DANAZOL] | Active | – | – | Active | Active | Active | Active | – | – | –
3 | – | – | – | – | – | – | C#C[C@]1(O)CC[C@H]2[C@@H]3CCC4=CC(=O)CC[C@]4(C)[C@H]3CC[C@@]21C [ETHISTERONE] | inactive | – | – | inactive | inactive | – | – | metabolite_detected | inactive | inactive
4 | metabolite_detected | – | – | – | – | – | C#C[C@]1(O)CC[C@H]2[C@@H]3C[C@@H](O)C4=CC(=O)[C@H](CO)C[C@]4(C)[C@H]3CC[C@@]21C | inactive | inactive | inactive | inactive | inactive | – | – | – | – | –
5 | metabolite_detected | – | – | – | – | – | C#C[C@]1(O)CC[C@H]2[C@@H]3C[C@@H](O)C4=CC(=O)C(CO)=C[C@]4(C)[C@H]3CC[C@@]21C | inactive | inactive | inactive | inactive | inactive | – | – | – | – | –
6 | metabolite_detected | – | – | – | – | – | C#C[C@]1(O)CC[C@H]2[C@@H]3CCC4=CC(=O)C(CO)=C[C@]4(C)[C@H]3CC[C@@]21C | inactive | – | – | inactive | inactive | – | – | – | inactive | inactive
